Calls of active or inactive are those of the source. The calls are words filed in the database; no cut-off is given here.
Legend:
[1] = biological target: T1, Androgen receptor (Homo sapiens) (UniProt P10275); assay: Antagonist activity at androgen receptor in human LNCAP cells assessed as decrease in prostate specific antigen mRNA level at 2.5 uM after 20 hrs by real time RT-PCR analysis; assay type: functional, cell-based
T1 sequence (whole entry): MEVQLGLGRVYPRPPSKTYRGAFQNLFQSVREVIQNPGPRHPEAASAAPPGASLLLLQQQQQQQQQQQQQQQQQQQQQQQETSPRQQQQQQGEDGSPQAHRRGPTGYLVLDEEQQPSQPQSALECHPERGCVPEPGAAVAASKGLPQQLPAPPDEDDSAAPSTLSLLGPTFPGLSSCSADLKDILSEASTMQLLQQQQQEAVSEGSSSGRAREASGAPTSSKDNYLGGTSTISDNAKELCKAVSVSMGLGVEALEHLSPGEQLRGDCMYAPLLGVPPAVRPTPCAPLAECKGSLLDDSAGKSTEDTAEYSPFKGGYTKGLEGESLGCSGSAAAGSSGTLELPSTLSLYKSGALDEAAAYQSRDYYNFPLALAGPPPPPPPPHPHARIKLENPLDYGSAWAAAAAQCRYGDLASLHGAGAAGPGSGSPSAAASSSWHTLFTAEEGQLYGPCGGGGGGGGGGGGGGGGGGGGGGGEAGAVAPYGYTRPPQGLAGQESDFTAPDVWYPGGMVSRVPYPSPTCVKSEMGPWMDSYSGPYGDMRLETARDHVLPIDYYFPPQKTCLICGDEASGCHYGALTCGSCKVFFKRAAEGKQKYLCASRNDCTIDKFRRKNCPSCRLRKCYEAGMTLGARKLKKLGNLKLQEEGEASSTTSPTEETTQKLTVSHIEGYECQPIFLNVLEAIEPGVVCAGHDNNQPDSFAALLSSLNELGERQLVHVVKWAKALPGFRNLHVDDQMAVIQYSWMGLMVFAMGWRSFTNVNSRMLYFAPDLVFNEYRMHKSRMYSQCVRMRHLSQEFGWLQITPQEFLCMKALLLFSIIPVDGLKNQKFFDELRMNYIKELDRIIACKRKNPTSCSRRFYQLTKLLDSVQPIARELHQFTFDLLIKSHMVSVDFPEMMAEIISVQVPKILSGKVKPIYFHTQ
Outline: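 LNCaP prostate cancer cells (AR carries T877A ligand-binding-domain mutation) exposed to compound at 2.5 μM for 20 hr; PSA mRNA quantified by real-time RT-PCR and expressed relative to DMSO-treated control cells set to 1; mean values, n = 3.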

[2] = biological target: T1, Androgen receptor (Homo sapiens); assay: Antagonist activity at androgen receptor in human LNCAP cells assessed as inhibition of R1881-induced prostate specific antigen mRNA expression after 20 hrs by real time RT-PCR analysis relative to control; assay type: functional, cell-based
Outline: (§1)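 LNCaP cells were first kept 3 days in phenol red-free RPMI 1640 with 10% charcoal-stripped FBS and 1% antibiotic-antimycotic. They were then exposed for 20 hr to compound at 10, 5 or 1 μM together with 0.5 nM R1881. PSA and TMPRSS2 mRNA were quantified by real-time RT-PCR against DMSO-treated controls.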

[3] = biological target: T1, Androgen receptor (Homo sapiens); assay: Antagonist activity at androgen receptor in human LNCAP cells assessed as inhibition of R1881-induced transmembrane protease serine 2 mRNA expression after 20 hrs by real time RT-PCR analysis; assay type: functional, cell-based; outline: as §1
LNCaP = assay: Cytotoxicity against human LNCAP cells after 3 days; assay type: functional, cell-based; settings: 72 h
[4] = biological target: T1, Androgen receptor (Homo sapiens); settings: LNCaP, 10 uM
[5] = biological target: T1, Androgen receptor (Homo sapiens); settings: LNCaP, 10 uM; remark: listed apart in the source
Androgen receptor [6] = biological target: T2, Androgen receptor (Homo sapiens, UniProt P10275); assay: Antagonist activity at androgen receptor in human LNCAP cells assessed as decrease in prostate specific antigen mRNA level after 20 hrs by real time RT-PCR analysis
T2 sequence (P10275 whole entry): T1 sequence (whole entry)

[7] = biological target: T1, Androgen receptor (Homo sapiens); settings: LNCaP, 10 uM; remark: listed apart in the source
[8] = biological target: T1, Androgen receptor (Homo sapiens); settings: LNCaP, 10 uM; remark: listed apart in the source
[9] = biological target: T1, Androgen receptor (Homo sapiens); settings: LNCaP, 10 uM; remark: listed apart in the source
Androgen receptor [10] = biological target: T2, Androgen receptor; assay: Antagonist activity at androgen receptor in human LNCAP cells assessed as decrease in transmembrane protease serine 2 mRNA level after 20 hrs by real time RT-PCR analysis
[11] = biological target: T1, Androgen receptor (Homo sapiens); assay: Agonist activity at androgen receptor in human LNCAP cells assessed as potentiation of R1881-induced transmembrane protease serine 2 mRNA expression at 1 uM after 20 hrs by real time RT-PCR analysis; assay type: functional, cell-based; outline: as §1
[12] = biological target: T1, Androgen receptor (Homo sapiens); assay: Agonist activity at androgen receptor in human LNCAP cells assessed as potentiation of R1881-induced prostate specific antigen mRNA expression at 1 uM after 20 hrs by real time RT-PCR analysis; assay type: functional, cell-based; outline: as §1

Row | inhibition [1] [%] | inhibition [2] | inhibition [3] | SMILES | other results
1 | 84 | Dose-dependent effect | Dose-dependent effect | COc1ccc(C(=O)/C=C/c2ccc([N+](=O)[O-])cc2)c(OC)c1OC | 
2 |  | Dose-dependent effect | Dose-dependent effect | COc1ccc(C(=O)/C=C/c2ccc([N+](=O)[O-])cc2)cc1OC | 
3 | 94 |  |  | COc1ccccc1C(=O)/C=C/c1ccccc1C(F)(F)F | 
4 | 90 |  |  | COc1cccc(OC)c1C(=O)/C=C/c1ccc([N+](=O)[O-])cc1 | 
5 | 85 | Dose-dependent effect | Dose-dependent effect | COc1ccc(C(=O)/C=C/c2ccc(C#N)cc2)cc1OC | 
6 | 81 |  |  | COc1ccc(C(=O)/C=C/c2cccc(C(F)(F)F)c2)c(OC)c1OC | 
7 | 94 | Dose-dependent effect | Dose-dependent effect | COc1ccccc1C(=O)/C=C/c1ccccc1[N+](=O)[O-] | IC50 (LNCaP): 3400 nM; inhibition [4]: Active; inhibition [5]: 89%; IC50 (Androgen receptor [6]): 600 nM; inhibition [7]: 99%; inhibition [8]: Active; inhibition [9]: Dose-dependent effect; IC50 (Androgen receptor [10]): 750 nM
8 | 87 |  |  | COc1cccc(OC)c1C(=O)/C=C/c1ccccc1C(F)(F)F | 
9 | 81 |  |  | COc1cccc(OC)c1C(=O)/C=C/c1ccc([N+](=O)[O-])cc1[N+](=O)[O-] | 
10 | 84 | Dose-dependent effect | Dose-dependent effect | COc1ccc(C(=O)/C=C/c2cccc([N+](=O)[O-])c2)c(OC)c1OC | Activity [11]: Active; Activity [12]: Active
11 | 63 |  |  | COc1ccccc1C(=O)/C=C/c1ccccc1 | 
12 | 85 |  |  | COc1cccc(OC)c1C(=O)/C=C/c1cccc([N+](=O)[O-])c1 | 
13 | 82 |  |  | COc1ccc(OC)c(C(=O)/C=C/c2ccc(C#N)cc2)c1 | 

— ChEMBL document CHEMBL2010800, “Methoxychalcone inhibitors of androgen receptor translocation and function” (Bioorg Med Chem Lett, 2012)
